TRPC4 agonist = activators of mouse TRPC4 channel, primary screen, Fluo4 calcium, HEK293 TRPC4beta/mu-opioid cells. Short transient receptor potential channel 4 (Mus musculus), Q9QUQ5. Fluo4 calcium fluorescence; stronger effect = higher value. B-score at 10 µM. actives 0.49% (n = 310,000);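 active = B-score above 5 SD of library B-scores, and initial fluorescence ratio not above library mean plus 5 SD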;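 note: positive B-score marks a calcium rise read as TRPC4 activation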
Target sequence (Q9QUQ5 whole entry, looked up): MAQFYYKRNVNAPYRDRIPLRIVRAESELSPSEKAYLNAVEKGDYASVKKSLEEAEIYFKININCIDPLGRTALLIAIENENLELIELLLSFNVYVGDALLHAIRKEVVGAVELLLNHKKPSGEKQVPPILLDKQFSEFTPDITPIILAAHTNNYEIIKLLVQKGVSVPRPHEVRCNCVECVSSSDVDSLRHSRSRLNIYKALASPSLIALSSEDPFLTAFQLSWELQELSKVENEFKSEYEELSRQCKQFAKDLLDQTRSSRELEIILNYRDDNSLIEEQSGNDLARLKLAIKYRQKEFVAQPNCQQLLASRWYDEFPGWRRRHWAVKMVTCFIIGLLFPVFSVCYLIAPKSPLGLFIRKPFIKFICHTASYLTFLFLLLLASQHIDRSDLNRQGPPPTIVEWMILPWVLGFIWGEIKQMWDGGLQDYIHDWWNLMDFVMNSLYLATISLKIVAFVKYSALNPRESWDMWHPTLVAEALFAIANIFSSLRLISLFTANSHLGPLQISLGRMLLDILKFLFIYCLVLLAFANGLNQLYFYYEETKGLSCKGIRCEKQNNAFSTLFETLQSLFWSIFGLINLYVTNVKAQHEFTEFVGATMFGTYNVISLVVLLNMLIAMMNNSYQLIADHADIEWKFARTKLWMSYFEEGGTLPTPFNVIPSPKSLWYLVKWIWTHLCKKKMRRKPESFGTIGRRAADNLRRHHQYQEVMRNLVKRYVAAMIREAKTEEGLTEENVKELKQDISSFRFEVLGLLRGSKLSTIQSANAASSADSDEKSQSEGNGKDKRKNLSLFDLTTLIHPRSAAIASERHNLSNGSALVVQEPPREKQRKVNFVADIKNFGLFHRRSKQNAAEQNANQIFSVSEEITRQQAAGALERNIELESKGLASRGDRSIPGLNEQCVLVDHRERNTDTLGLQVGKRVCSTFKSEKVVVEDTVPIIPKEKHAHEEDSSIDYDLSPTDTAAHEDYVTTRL
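Assay system – TRPC4beta and mu-opioid receptor HEK293 stable cells · Measured by – Fluo4 fluorescence, kinetic · Schedule – dye loading 45 min room temperature, 110 s kinetic read · Read-out – B-scored integrated calcium fluorescence ratio · Controls – buffer and maximal DAMGO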
TRPC6 inhibitor = mouse TRPC6 channel inhibitors, primary screen, cell-based, HEK293, membrane potential dye. AID 2553, 2010. ACh-evoked depolarization; stronger effect = lower value. actives 1.1% (n = 310,000). Short transient receptor potential channel 6 (Mus musculus), Q61143. B-score at 10 µM;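 active = B-score under library mean minus 3 SD, initial fluorescence not abnormally high, positive integrated signal ratio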;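 note: B-score derived from integrated fluorescence ratio over the kinetic read; more negative B-score means stronger inhibition of depolarization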
TRPC6 activator = mouse TRPC6 channel activators, primary screen, cell-based, HEK293, membrane potential dye | B-score at 10 µM | HEK293-TRPC6 membrane potential dye fluorescence; stronger effect = higher value | Short transient receptor potential channel 6 (Mus musculus), Q61143 | actives 0.13% (n = 310,000);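 active = B-score of the integrated fluorescence ratio above library mean plus 3 SD, and starting fluorescence ratio within library mean plus 5 SD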;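 note: higher score means more depolarization so channel activation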
TRPC4 block = inhibitors of mouse TRPC4 channel, primary screen, Fluo4 calcium, HEK293 TRPC4beta/mu-opioid cells | Short transient receptor potential channel 4 (Mus musculus), Q9QUQ5 | DAMGO-evoked Fluo4 calcium flux; stronger effect = lower value | B-score at 10 µM | actives 0.39% (n = 300,000);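 active = B-score over 3 SD under the library average, no early fluorescence shift, positive overall ratio signal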
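Test system – stable TRPC4beta/mu-opioid receptor HEK293 cells · Probe or stimulus – DAMGO, a submaximal dose followed by a maximal one · Dosing – one concentration per compound · Signal – Fluo4 calcium fluorescence by kinetic imaging, 5 s 1 Hz baseline · Evaluation – per-well B score of integrated baseline-normalized Fluo4 ratio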
TRPC4 potent = positive allosteric modulators of TRPC4, primary screen, cell-based, mouse TRPC4beta, HEK293 mu-opioid, Fluo-4 calcium | actives 0.42% (n = 310,000) | AID 2227, 2009 | DAMGO EC20, Fluo-4 Ca2+ flux; stronger effect = higher value | B-score at 10 µM;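 active = B-score of calcium response area above 5 SD of library B-scores, with initial fluorescence ratio within 5 SD of library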
Numbers stand for hits; – = inactive; · = no result shown. Sampled rows, rich in hits. Any-hit rate of the full collection: about 2.3%.

SMILES	TRPC4 agonist	TRPC6 inhibitor	TRPC6 activator	TRPC4 block	TRPC4 potent
Cc1ccc(OCC(O)CN2CCN(Cc3ccc4c(c3)OCO4)CC2)cc1C (stereo not given)	–	–	–	–	–
O=C(CSc1ccccn1)N1CCN(c2ncc(C(F)(F)F)cc2Cl)CC1	49	–	–	–	–
CC1CCc2nc(NC(=O)CN3CCN(Cc4ccc5c(c4)OCO5)CC3)sc2C1 (stereo not given)	–	–	–	-6	–
CCOC(=O)C1=C(CNCCc2ccc(Cl)cc2)NC(=O)NC1c1cccc([N+](=O)[O-])c1 (stereo not given)	–	–	–	–	17
Cc1cccn2c(=O)nc(SCC(=O)Nc3ccc4c(c3)OCO4)nc12	–	–	–	–	–
NC(=O)c1nsc(C(=O)N(Cc2ccc(F)cc2)C(C(=O)NCC2CCCO2)c2ccc(F)cc2)c1N (stereo not given)	–	–	–	-7	–
Cc1ccc(NS(=O)(=O)c2cc([N+](=O)[O-])ccc2NNC(=S)Nc2cc(C)ccc2C)c(C)c1	–	–	–	–	16
COc1ccc(NS(=O)(=O)c2ccc(NS(=O)(=O)c3cccs3)cc2)cc1	–	–	–	–	–
CC(C)CN(C(=O)C(C)N1C(=O)c2ccccc2C1=O)c1c(N)n(Cc2ccccc2)c(=O)[nH]c1=O (stereo not given)	–	–	–	–	–
COc1ccc(/C=N/Nc2nc(N3CCCC3)nc(N3CCCC3)n2)cc1	–	–	–	–	–
CC(C)(CO)NCc1c(OCc2ccc(Cl)cc2)ccc2ccccc12	–	-6.72	–	–	–
COc1cc2c(cc1OC)CN(Cc1cc(=O)n3c(-c4ccccc4)csc3n1)CC2	122	–	–	–	–
CCCN1CN(Cc2ccco2)c2nc3ccccc3n2C1	–	–	–	-6	–
CC(=O)c1ccc(N2CCN(CC(O)COC(c3ccccc3)c3ccccc3C)CC2)cc1 (stereo not given)	–	–	–	–	12
C=CCNCCCOc1ccc(Cl)cc1Br	–	–	–	–	16
Cc1ccc(S(=O)(=O)c2nc(S(=O)(=O)c3ccc(C)cc3)c(N3CCN(CCO)CC3)s2)cc1	–	–	–	–	–
O=C(COC(=O)Cc1cccc(C(F)(F)F)c1)Nc1ccc2[nH]c(=O)[nH]c2c1	–	–	–	–	–
Cc1ccc(S(=O)(=O)N(Cc2ccccc2)Cc2ccco2)cc1	–	–	–	–	14
CCC(=O)NC(C)C(c1cccs1)N1CCN(c2ccccc2)CC1 (stereo not given)	119	–	–	–	–
COC(=O)NCC(c1ccc2c(c1)OCO2)N1CCN(c2ccccc2)CC1 (stereo not given)	169	–	–	–	–
Cc1c(NC(=O)COC(=O)CCc2c[nH]c3ccccc23)c(=O)n(-c2ccccc2)n1C	–	–	–	–	–
O=S(=O)([N-]c1nc2ccccc2nc1-[n+]1ccccc1)c1ccc(F)cc1	–	–	–	–	–
CC(=O)[C@@H]1[C@@H]2C(=O)N(c3ccc(F)c(Cl)c3)C(=O)[C@@H]2C2c3ccccc3C=CN21 (stereo not given in full)	–	–	–	-7	–
O=C(Nc1ccc2c(c1)OCO2)N1CCN(c2ncc(C(F)(F)F)cc2Cl)CC1	55	–	–	–	–
CCN(C(=O)Cn1cnc2cc([N+](=O)[O-])ccc2c1=O)C1CCS(=O)(=O)C1 (stereo not given)	–	–	–	–	–
SMILES	TRPC4 agonist	TRPC6 inhibitor	TRPC6 activator	TRPC4 block	TRPC4 potent
CC(=O)c1ccc(NC(=S)N(C)C2CCN(C)CC2)cc1	–	–	–	–	–
COc1cc(NC(=O)CCN2CCN(CCO)CC2)cc(OC)c1	45	–	–	–	–
Cc1cccc(N2CCN(CC(=O)Nc3nccs3)CC2)c1C	–	-5.58	12.8	–	–
O=C(Nc1ccccc1)C1=C[C@@H](C2CC2)C[C@@H](OCc2ccc(CO)cc2)O1	–	–	–	–	–
Cc1ccc2[nH]c(C(=O)N3CCCCC3)cc2c1	–	–	–	–	–
OCC1CCN(Cc2cn(Cc3ccccc3)nc2-c2cc3ccccc3o2)CC1	56	–	–	–	–
CC(NC(=O)c1ccco1)C(c1cccs1)N1CCN(c2ccccc2)CC1 (stereo not given)	–	–	–	-6	–
CCCC1=NN2C(=N)/C(=C\c3ccc(OCCOc4ccc(NC(C)=O)cc4)c(OC)c3)C(=O)N=C2S1	–	–	–	–	–
Cc1nn(-c2nnc(NCc3ccccc3)nn2)c(C)c1Br	–	–	–	–	17
Cc1ccc(S(=O)(=O)N(C)C)cc1NC(=O)CSc1nncs1	–	–	–	–	–
Cc1ccc(-c2nc(CS(=O)CC(=O)NCCCN3CC(C)CC(C)C3)c(C)o2)cc1 (stereo not given)	62	–	–	–	–
COC(=O)c1ccccc1NC(=O)CN1CCc2ccccc2C1	–	–	–	–	–
CCOc1ccc(CN(C)C(=O)[C@H](Cc2ccccc2)NC(=O)OCc2ccccc2)cc1OC	–	–	–	–	–
Cc1cnc(C(=O)Nc2cc(S(=O)(=O)N3CCOCC3)ccc2N2CCN(C)CC2)cn1	–	–	–	–	11
O=c1oc2ccccc2nc1/C=C(\O)c1ccccc1	–	–	–	–	–
COc1cc(/C=C(\C#N)c2nc3c(s2)CCCC3)ccc1O	91	–	93	–	–
CN(c1cccc(NC(=O)c2ccc(Cl)c(S(=O)(=O)N3CCOCC3)c2)c1)S(C)(=O)=O	–	–	–	–	–
Cn1c(-c2ccc(F)cc2)cnc1NCc1ccc(C#N)cc1	–	–	–	–	–
COc1ccc(N2CC(C(=O)N[C@@H](CC(C)C)C(=O)NC3CCCCC3)CC2=O)cc1 (stereo not given in full)	–	–	–	–	–
O=C(Nc1cc(S(=O)(=O)N2CCOCC2)ccc1N1CCOCC1)c1cnccn1	–	–	–	–	–
O=C(NCCCN1CCCC1=O)c1ccc(CNS(=O)(=O)c2ccc(F)cc2)cc1	–	–	–	–	37
CCCN1CCN(C(=O)Cn2c(=O)oc3cc(S(=O)(=O)NCc4ccccc4)ccc32)CC1	104	–	–	–	–
COc1ccc(C)cc1NC(=S)NNC(=O)c1c(Br)cnn1C	–	–	–	–	–
Cc1oc(S(=O)(=O)N(C)C)cc1C(=O)Nc1ccc(Cl)cc1	–	–	–	–	–
CCOc1nc(-c2ccc(Cl)cc2Cl)ccc1C#N	–	–	–	–	–
SMILES	TRPC4 agonist	TRPC6 inhibitor	TRPC6 activator	TRPC4 block	TRPC4 potent
O=C(O)/C=C/c1cn(-c2ccccc2)nc1-c1ccc2c(c1)OCCO2	–	–	–	–	–
CC1CC(C)CN(CCCNC(=O)C2CCN(S(=O)(=O)N3CCCCC3)CC2)C1 (stereo not given)	59	–	–	–	–
CC(=O)c1ccc(N2CCN(CC(O)COC(c3ccccc3)c3ccccc3)CC2)cc1 (stereo not given)	–	–	–	–	11
COc1cc(OC)cc(C(=O)NCCCN2CCN(CCCNC(=O)c3cc(OC)cc(OC)c3)CC2)c1	119	–	–	–	–
CC(NC(=O)c1cc(S(=O)(=O)N2CCOCC2)ccc1N1CCCC1)c1ccc(Cl)c(Cl)c1 (stereo not given)	–	–	–	–	–
O=C1CSC(c2cccc(F)c2)N1c1c(F)cccc1F (stereo not given)	–	–	–	–	–
CCOc1ccc(CN2CCN(C(=O)c3ccccc3)CC2)cc1	–	–	–	-7	–
O=C(NCCCN1CCCC1=O)c1ccc(S(=O)(=O)Nc2ccccc2F)cc1	–	–	–	–	–
NNc1ccc(Cc2ccc(Cl)cc2Cl)nn1	–	–	–	–	15
CN(C)CCn1c2c(c(SCC(=O)NCc3ccccc3)nc1=O)CCCC2	–	–	–	–	–
